# Measurements published in ChEMBL document CHEMBL4402603, “Structure-Activity Relationship of SPOP Inhibitors against Kidney Cancer” (J Med Chem, 2020).
# Calls of active or inactive are those of the source. No cut-off for these calls is given here.
# Experiments:
# [1] = target: Speckle-type POZ protein (Homo sapiens) (UniProt O43791); assay: Inhibition of SPOP signalling in human OS-RC2 cells assessed as accumulation of DUSP7 incubated for 12 hrs by Western blot analysis; assay type: cell-based
# Chain of Speckle-type POZ protein (Homo sapiens) (O43791 whole entry, the tested form may be a part): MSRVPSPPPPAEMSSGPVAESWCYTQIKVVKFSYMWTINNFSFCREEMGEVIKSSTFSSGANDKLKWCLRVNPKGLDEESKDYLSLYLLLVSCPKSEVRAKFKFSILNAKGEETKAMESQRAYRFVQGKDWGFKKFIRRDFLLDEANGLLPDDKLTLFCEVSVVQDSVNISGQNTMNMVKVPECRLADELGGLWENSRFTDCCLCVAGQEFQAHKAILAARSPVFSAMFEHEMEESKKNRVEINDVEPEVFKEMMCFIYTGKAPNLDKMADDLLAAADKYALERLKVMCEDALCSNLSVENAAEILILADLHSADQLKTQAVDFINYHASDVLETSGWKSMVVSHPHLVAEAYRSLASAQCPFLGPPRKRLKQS
# Outline: (§1)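 Cells exposed 12 hr to inhibitor at graded concentrations, RIPA lysates normalized by BCA. 12% SDS-PAGE, nitrocellulose transfer, milk block, primary antibody at 4 °C overnight, HRP secondary, ECL. GAPDH loading control.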
# [2] = target: Speckle-type POZ protein (Homo sapiens) (UniProt O43791); assay: Binding affinity to recombinant N-terminal GST/His-tagged MATH binding domain SPOP (unknown origin) expressed in Escherichia coli BL21 (DE3) assessed as change in melting temperature at 10 fold compound incubated for 15 mins by nano differential scanning fluorimetry (reference value: -1.7 degreeC)
# A498 [3] = assay: Antiproliferative activity against human A498 cells assessed as reduction in cell viability incubated for 72 hrs by MTT assay; assay type: functional, cell-based; conditions: A498, 72 h
# Outline: (§2)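 MTT read-out. Cells seeded at 1,000-2,200/well, grown 12 hr at 37 °C before compound, then exposed 72 hr. MTT for 4 hr, formazan dissolved in DMSO, A490 read. Untreated cells = 100% proliferation. IC50 quantitated; mean ± SD, n = 3.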
# OS-RC-2 [4] = assay: Antiproliferative activity against human OS-RC2 cells assessed as reduction in cell viability incubated for 72 hrs by MTT assay; assay type: functional, cell-based; conditions: OS-RC-2, 72 h; outline: as §2
# HK-2 = assay: Cytotoxicity against human HK2 cells assessed as reduction in cell viability incubated for 72 hrs by MTT assay; assay type: cell-based; conditions: HK-2, 72 h
# [5] = Solubility of compound in cell culture medium in presence of 0.2 % DMSO; assay type: physicochemical
# Outline: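 Solubility determined in cell culture medium containing 0.2% DMSO.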
# A498 [6] = assay: Inhibition of colony formation in human A498 cells at 1 to 5 uM incubated for 12 days by crystal violet dye based assay; assay type: functional, cell-based
# Outline: (§3)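 Cells seeded at 1,000/well, grown 12 days at 37 °C, 5% CO2, medium renewed every 3 days. Fixed with 10% acetic acid/10% methanol for 15 min, stained with 1% crystal violet for 10 min.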
# OS-RC-2 [7] = assay: Inhibition of colony formation in human OS-RC2 cells at 1 to 5 uM incubated for 12 days by crystal violet dye based assay; assay type: functional, cell-based; outline: as §3
# [8] = target: Speckle-type POZ protein (Homo sapiens) (UniProt O43791); assay: Inhibition of SPOP in HEK293T cells assessed as reduction in cell viability incubated for 72 hrs by MTT assay; assay type: cell-based
# U-251 = assay: Cytotoxicity against human U251 cells assessed as reduction in cell viability incubated for 72 hrs by MTT assay; assay type: cell-based; conditions: U-251, 72 h
# Outline: (§4)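 Cells maintained in DMEM/10% FBS at 37 °C, 5% CO2. Cell proliferation quantified by MTT after 72 hr compound exposure, A490 read. Untreated cells = 100%. Mean ± SD, n = 3.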
# A549 = assay: Cytotoxicity against human A549 cells assessed as reduction in cell viability incubated for 72 hrs by MTT assay; assay type: cell-based; conditions: A549, 72 h; outline: as §4
# [9] = Selectivity index, ratio of IC50 for human H1299 to IC50 for human A498 cells
# [10] = Selectivity index, ratio of IC50 for human U251 to IC50 for human A498 cells
# [11] = target: Speckle-type POZ protein (Homo sapiens) (UniProt O43791); assay: Binding affinity to recombinant N-terminal GST/His-tagged MATH binding domain SPOP (unknown origin) expressed in Escherichia coli BL21 (DE3) assessed as change in melting temperature at 20 fold compound incubated for 15 mins by nano differential scanning fluorimetry (reference value: -3.8 degreeC)
# [12] = target: Speckle-type POZ protein (Homo sapiens) (UniProt O43791); assay: Binding affinity to recombinant N-terminal GST/His-tagged SPOP (unknown origin) (23 to 337 residues) expressed in Escherichia coli BL21 (DE3) assessed as change in melting temperature at 1 fold compound incubated for 15 mins by nano differential scanning fluorimetry (reference value: -1.9 degreeC)
# [13] = target: Speckle-type POZ protein (Homo sapiens) (UniProt O43791); assay: Binding affinity to recombinant N-terminal GST/His-tagged SPOP (unknown origin) (23 to 337 residues) expressed in Escherichia coli BL21 (DE3) assessed as change in melting temperature at 5 fold compound incubated for 15 mins by nano differential scanning fluorimetry (reference value: -1.9 degreeC)
# [14] = target: Speckle-type POZ protein (Homo sapiens) (UniProt O43791); assay: Binding affinity to recombinant N-terminal GST/His-tagged SPOP (unknown origin) MATH binding domain expressed in Escherichia coli BL21 (DE3) assessed as change in melting temperature at 5 fold compound by SYPRO Orange dye based differential scanning fluorimetry (reference value: -1.7 degreeC)
# [15] = target: Speckle-type POZ protein (Homo sapiens) (UniProt O43791); assay: Binding affinity to recombinant N-terminal GST/His-tagged SPOP (unknown origin) MATH binding domain expressed in Escherichia coli BL21 (DE3) assessed as change in melting temperature at 10 fold compound by SYPRO Orange dye based differential scanning fluorimetry (reference value: -1.7 degreeC)
# [16] = target: T1, Speckle-type POZ protein/PTEN (Homo sapiens) (UniProt P60484+O43791); assay: Inhibition of SPOP/PTEN interaction in human A498 cells assessed as increase in SPOP level at 1 to 50 uM incubated for 20 mins by DARTS based Western blot analysis; assay type: cell-based
# T1 sequence (O43791 whole entry, looked up): as the sequence (O43791 whole entry, the tested form may be a part) above
# T1 sequence (P60484 whole entry, looked up): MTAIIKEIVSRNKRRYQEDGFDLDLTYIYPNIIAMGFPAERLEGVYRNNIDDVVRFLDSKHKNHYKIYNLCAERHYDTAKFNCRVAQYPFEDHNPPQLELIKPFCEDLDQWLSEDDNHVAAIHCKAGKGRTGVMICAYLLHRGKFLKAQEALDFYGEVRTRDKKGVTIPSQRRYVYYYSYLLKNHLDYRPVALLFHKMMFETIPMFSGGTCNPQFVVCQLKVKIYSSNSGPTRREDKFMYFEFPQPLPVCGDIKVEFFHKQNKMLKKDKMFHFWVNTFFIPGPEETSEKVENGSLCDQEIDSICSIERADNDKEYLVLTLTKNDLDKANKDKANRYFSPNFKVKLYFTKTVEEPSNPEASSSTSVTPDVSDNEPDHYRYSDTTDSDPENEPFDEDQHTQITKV
# Outline: (§5)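 DARTS. Lysates of 1×10⁶ cells in TNC buffer, 120 μg per tube, incubated with compound at 0, 1, 5, 10 or 50 μM for 20 min at rt. Pronase digestion 10 min at rt (1:1000 for A498, 1:2000 for OS-RC-2), stopped with protease inhibitors, then SPOP western blot. Triplicate experiments.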
# [17] = target: T1, Speckle-type POZ protein/PTEN (Homo sapiens); assay: Inhibition of SPOP/PTEN interaction in human OS-RC2 cells assessed as increase in SPOP level at 1 to 50 uM incubated for 20 mins by DARTS based Western blot analysis; assay type: cell-based; outline: as §5
# [18] = target: Speckle-type POZ protein (Homo sapiens) (UniProt O43791); assay: Inhibition of SPOP signalling in human A498 cells assessed as accumulation of DUSP7 incubated for 12 hrs by Western blot analysis; assay type: cell-based; outline: as §1
# [19] = target: Speckle-type POZ protein (Homo sapiens) (UniProt O43791); assay: Inhibition of SPOP signalling in human OS-RC2 cells assessed as reduction in AKT phosphorylation at 0.5 to 15 uM incubated for 12 hrs by Western blot analysis; assay type: cell-based; outline: as §1
# [20] = target: Speckle-type POZ protein (Homo sapiens) (UniProt O43791); assay: Inhibition of SPOP signalling in human OS-RC2 cells assessed as reduction in ERK phosphorylation at 0.5 to 15 uM incubated for 12 hrs by Western blot analysis; assay type: cell-based; outline: as §1
# [21] = target: Speckle-type POZ protein (Homo sapiens) (UniProt O43791); assay: Inhibition of SPOP signalling in human A498 cells assessed as effect on total AKT level at 0.5 to 10 uM incubated for 12 hrs by Western blot analysis; assay type: cell-based; outline: as §1
# [22] = target: Speckle-type POZ protein (Homo sapiens) (UniProt O43791); assay: Inhibition of SPOP signalling in human A498 cells assessed as effect on total ERK level at 0.5 to 10 uM incubated for 12 hrs by Western blot analysis; assay type: cell-based; outline: as §1
# [23] = target: Speckle-type POZ protein (Homo sapiens) (UniProt O43791); assay: Inhibition of SPOP signalling in human OS-RC2 cells assessed as effect on total ERK level at 0.5 to 15 uM incubated for 12 hrs by Western blot analysis; assay type: cell-based; outline: as §1
# [24] = target: Speckle-type POZ protein (Homo sapiens) (UniProt O43791); assay: Inhibition of SPOP signalling in human OS-RC2 cells assessed as effect of PTEN mRNA expression at 1 to 10 uM incubated for 12 hrs by qRT-PCR analysis; assay type: cell-based
smiles,measurement,setting,value
Cc1cccn2c(=O)c3cc(C(=O)NCCN4CCN(C)CC4)c(=N)n(CCc4cccs4)c3nc12,inhibition,[1],Dose-dependent effect
same,ΔTm,[2],3.1 °C
same,IC50,A498 [3],2.1 µM
same,IC50,OS-RC-2 [4],3.5 µM
same,IC50,HK-2,> 30 µM
same,solubility,[5],> 90 µM
same,inhibition,A498 [6],Active
same,inhibition,OS-RC-2 [7],Active
same,inhibition,[8],Active
same,IC50,U-251,10.2 µM
same,IC50,A549,16.2 µM
same,Ratio IC50,[9],>5
same,Ratio IC50,[10],>5
same,ΔTm,[11],3.5 °C
same,ΔTm,[12],2.1 °C
same,ΔTm,[13],2.1 °C
same,ΔTm,[14],3.7 °C
same,ΔTm,[15],4 °C
same,inhibition,[16],Active
same,inhibition,[17],Active
same,inhibition,[18],Dose-dependent effect
same,inhibition,[19],Active
same,inhibition,[20],Active
same,inhibition,[21],inactive
same,inhibition,[22],inactive
same,inhibition,[23],inactive
same,inhibition,[24],inactive
